# Assay outcomes deposited in PubChem by several laboratories.
# TMEM16A act – activates or potentiates the mouse TMEM16A chloride channel | Q8BHY3 | HEK293 TMEM16A/YFP-H148Q/I152L, iodide quench fluorescence; hits give low values | B-score at 10 µM | hit rate 0.3% among 340,000 | AID 623877;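 active = fluorescence-ratio B-score plate-corrected deviation score at least 3 library SD below zero, with starting fluorescence score within 5 deviations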;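 note: channel opened by trigger with iodide after compound preincubation; score built on the fluorescence ratio of max minus min over baseline; more negative score means more quench and so TMEM16A activation or potentiation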
# CRFR2-BP ag – agonists of human CRF-binding protein/CRF-R2 receptor complex. HEK293 CRF-R2/CRF-BP, calcium dye fluorescence (FLIPR); percent of saturating CRF peptide response. activation, % at 13.2 µM. hit rate 0.46% among 350,000;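 active = activation of at least 50%, plus an integration ratio under a set limit after plate pattern correction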;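 note: plate controls were neutral control wells without compound for no effect and CRF at EC100 for full effect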
# TAAR1 agonist – human TAAR1 agonism | Q96RJ0 | CHO RD-HGA16 TAAR1, Fluo-8 calcium fluorescence; vehicle wells 0%, saturating PEA agonist 100% | activation, % at 3 µM | hit rate 0.99% among 360,000 | AID 624467;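 active = activation above the mean activation of all test compounds in the run plus 3 SD, cut at about 38% in these data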
# Target sequence (Q96RJ0 whole entry, looked up): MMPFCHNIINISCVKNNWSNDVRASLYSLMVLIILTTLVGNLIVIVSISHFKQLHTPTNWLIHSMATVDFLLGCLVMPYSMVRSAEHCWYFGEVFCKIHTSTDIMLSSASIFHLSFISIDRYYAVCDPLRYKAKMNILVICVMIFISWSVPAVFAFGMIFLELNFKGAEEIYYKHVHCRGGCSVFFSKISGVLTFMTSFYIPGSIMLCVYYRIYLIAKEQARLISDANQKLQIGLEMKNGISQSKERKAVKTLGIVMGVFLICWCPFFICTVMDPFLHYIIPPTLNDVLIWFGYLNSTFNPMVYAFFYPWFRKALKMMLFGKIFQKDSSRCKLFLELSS
#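 Test system: RD-HGA16 (CHO) cells co-expressing Gα16 and hTAAR1 / Benchmarks: DMSO vehicle as 0%, PEA at EC100 as 100% / Repeats: no replicates (n 1) / Measure: % activation from peak over basal fluorescence ratio, DMSO-to-PEA scaled / Timing: 17-24 h plating, Fluo-8 75 min 37 °C, 30 min RT / Technique: kinetic Fluo-8 calcium fluorescence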
# TMEM16A inh – mouse TMEM16A channel inhibition, primary screen. normalized B-score (activity score, 25-100; higher = stronger inhibition) at 10 µM. hit rate 1.2% among 310,000. HEK293 TMEM16A/YFP iodide influx fluorescence, ionomycin;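 active = ratio plate-corrected score three or more library SD toward inhibition, starting fluorescence score within five deviations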;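 note: score derived from kinetic fluorescence span divided by baseline fluorescence per well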
# TAAR1 antag – antagonists of human TAAR1 | Q96RJ0 | CHO RD-HGA16 TAAR1, Fluo-8 calcium fluorescence, antagonist | inhibition, % at 3 µM | hit rate 1.5% among 360,000;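 active = inhibition above a per-plate cutoff, the mean inhibition of test compounds on that plate plus 3 SD, cut at about 49% in these data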;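 note: 0% = DMSO plus EC80 beta-PEA response and 100% = DMSO alone without agonist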
#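 Test system: CHO RD-HGA16 cells bearing hTAAR1 | Reagent: β-PEA, EC80 | Compound dosing: 3 µM, single point | Schedule: Dye loading 75 min at 37 °C, then 30 min room temperature | Signal: Calcium fluorescence with Fluo-8 | Evaluation: Percent inhibition of PEA-evoked calcium signal, max/basal emission ratio | Control set: DMSO-only wells and EC80 β-PEA-stimulated wells | Repeats: Singlicate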
# CRFR2-BP antag – CRF-BP/CRF-R2 complex antagonism; HEK293 CRF-R2/CRF-BP, CRF-induced calcium fluorescence; inhibition, % at 11.8 µM; hit rate 0.59% among 350,000; AID 588475;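 active = inhibition of the ligand-induced calcium signal above about 50% at the single tested concentration, limit read from the data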
# nonsel antag count – nonselective antagonist in TAAR1 antagonist counter-screen; AID 651780; hit rate 77% among 2,400; counterscreen cell line, calcium fluorescence, antagonist mode; shares compounds with TAAR1 antag; inhibition, % at 3 µM; in the data active = inhibition above about 22%;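 note: CHO-Ga16 host cells stimulated with ATP at an EC80 level; 0% = agonist EC80 plus vehicle and 100% = vehicle without agonist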
# TAAR1 antag conf – human TAAR1 antagonism, confirmed; hit rate 40% among 2,400; shares compounds with TAAR1 antag; TAAR1-expressing cells, fluorescence antagonist read-out; inhibition, % at 3 µM; in the data active = inhibition above about 49%;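 note: CHO-Ga16 host cells challenged with agonist PEA near its EC80; 0% = agonist at EC80 plus vehicle and 100% = vehicle with no agonist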
# Ga16 nonsel ag – nonselective Ga16 agonism, counter-screen; AID 651953; shares compounds with TAAR1 antag; hit rate 18% among 2,400; Ga16-expressing cells, calcium fluorescence, agonist counterscreen; activation, % at 3 µM; in the data active = activation above about 12%;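 note: 0% = vehicle wells and 100% = saturating stimulus response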
# TAAR1 ag count – activates human TAAR1 in antagonist counter-screen. shares compounds with TAAR1 antag. AID 651955. activation, % at 3 µM. hit rate 2% among 2,400. hTAAR1 cell line, fluorescence activation, agonist mode; in the data active = activation above about 37%;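 note: CHO cells stably expressing TAAR1 with calcium dye readout; 0% = DMSO vehicle and 100% = full agonist response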
# Starred values were filed as active, the others as inactive; i = inactive; · = no result given; ! = not confirmed by another sample. Rows were chosen to be rich in hits. Some 3.9% of all compounds tested hit in one or more screens of this group.
SMILES,TMEM16A act,CRFR2-BP ag,TAAR1 agonist,TMEM16A inh,TAAR1 antag,CRFR2-BP antag,nonsel antag count,TAAR1 antag conf,Ga16 nonsel ag,TAAR1 ag count
Cc1ccc(NS(=O)(=O)c2ccc3c(c2)CCC(=O)N3)cc1C,i,-4.8,2.9,i,103.1*!,2.2,5.0,7.1,1.9,4.5
CCOC(=O)CON1C(=O)C(=O)N(OCC(=O)OCC)C2CCCCC21 (stereo unspecified),i,1.0,3.1,i,0.2,11.8,·,·,·,·
O=C(O)COc1ccc(/C=N/NC(=O)c2cccc3ccccc23)cc1,i,-0.3,2.6,i,-6.6,-4.0,·,·,·,·
CCC(=O)N(CCc1ccccc1C)Cc1cc2ccc(C)cc2[nH]c1=O,i,-0.4,19.7,i,60.4*,-30.4,28.5*,49.2*,11.4,12.9
CCOc1ccc(-c2c(C)sc3nc[nH]c(=O)c23)cc1,i,-1.5,14.0,i,75.7*,4.0,26.5*,47.5,8.4,6.6
COc1cc(/C=N/NC(=O)c2cc3c(ccc4ccccc43)o2)cc(OC)c1O,i,·,9.2,i,33.0,·,·,·,·,·
CCN(C(=O)COC(=O)Cc1ccc(F)cc1)c1c(N)n(Cc2ccccc2)c(=O)[nH]c1=O,i,-1.0,4.6,·,13.0,-7.3,·,·,·,·
COc1ccccc1CNC(=O)CCS(=O)(=O)c1ccc2c(c1)CC(C)N2C(=O)C1CC1 (stereo unspecified),i,-0.5,3.1,i,-21.0,5.4,·,·,·,·
CC(C)Cn1c(-c2ccco2)nc2c(c(=O)c3ccccc3n2C)c1=O,·,·,16.2,i,-4.7,·,·,·,·,·
O=C(CCCc1ccccc1)NCCc1ccccc1,i,-0.5,4.2,i,-3.2,0.7,·,·,·,·
COc1ccc(CCNS(=O)(=O)c2cc3c4c(c2)C(C)C(=O)N4CCC3)cc1OC (stereo unspecified),i,-0.6,0.0,i,7.3,-5.3,·,·,·,·
Cc1cc(C)cc(OCC(=O)Nc2cccc(-c3nc4ncccc4o3)c2)c1,i,4.7,7.5,i,70.4*,-8.3,30.8*,58.0*,9.5,13.1
NC(=O)c1ccsc1NC(=O)COC(=O)/C=C/c1ccccc1,i,1.2,17.6,i,79.0*,-2.4,40.6*,74.2*,17.1*,35.6
COc1ccccc1N1CN(Cc2ccccc2)CNC1=S,i,3.9,0.2,i,-12.1,-11.6,·,·,·,·
Cc1ccc(-c2nc3ccccc3[nH]2)cc1NC(=S)NC(=O)c1ccccc1Br,i,-4.3,7.2,i,69.9*,-1.1,35.8*,47.1,5.6,-0.3
CC(=O)Nc1nc(=S)ss1,i,-1.2,7.0,i,4.1,6.3,·,·,·,·
COc1ccc(Cc2nnc(NC(=O)Cc3cccs3)s2)cc1OC,i,-2.7,-0.6,i,57.4*,24.3,6.5,2.3,0.3,8.4
CCOc1ccc(OCCSc2nc3ccccc3c(=O)[nH]2)cc1,i,-3.8,33.2,i,62.5*,-24.5,9.0,26.5,8.3,15.7
C=CC[C@H](CC(=O)N(CCO)Cc1ccccc1)C(=O)NCCOC(=O)[C@@H](CC=C)Cc1ccc(F)cc1,i,-4.8,9.2,·,16.8,6.3,·,·,·,·
Cc1ccc(S(=O)(=O)NC2CCCc3ccccc32)cc1C (stereo unspecified),i,-1.2,11.6,i,50.4*,5.1,11.3,39.0,4.7,10.3
Cc1cccc(OCC(=O)OC(C)CN2CCCCC2)c1 (stereo unspecified),i,2.0,3.1,i,1.1,3.3,·,·,·,·
COc1cccc(NC(=O)C(=O)NCC(c2ccco2)N2CCc3ccccc3C2)c1 (stereo unspecified),i,-0.1,11.4,i,-21.1,19.8,·,·,·,·
CS(=O)(=O)c1ccc2nc(NC(=O)c3ccc(NS(=O)(=O)c4ccc(F)c(F)c4)cc3)sc2c1,i,3.7,1.8,i,5.6,-9.7,·,·,·,·
CCOC(=O)c1cnn(-c2ccccc2)c1NC(=O)c1ccccc1,i,-0.6,5.7,i,3.1,13.3,·,·,·,·
CCC(C)(C)n1nnnc1CN(Cc1ccco1)Cc1cc2cc3c(cc2[nH]c1=O)OCO3,i,0.5,·,i,·,-40.9,·,·,·,·
SMILES,TMEM16A act,CRFR2-BP ag,TAAR1 agonist,TMEM16A inh,TAAR1 antag,CRFR2-BP antag,nonsel antag count,TAAR1 antag conf,Ga16 nonsel ag,TAAR1 ag count
COCCCNC(=O)C(=O)Nc1ccc2c(c1)N(S(=O)(=O)c1cccs1)CCC2,i,-0.5,5.0,i,-22.3,5.4,·,·,·,·
CS(=O)(=O)Nc1cc2c3c(c1)CCC(=O)N3CCC2,i,-0.8,3.0,i,-11.6,-2.1,·,·,·,·
O=C(CCN1C(=O)C2C3C=CC(C3)C2C1=O)NCCc1ccccc1 (stereo unspecified),i,0.3,11.9,i,52.3*,-0.1,7.7,51.6*,5.3,16.7
C[C@]12CC[C@H]3C(=CCc4cc(O)ccc43)[C@@H]1CCC2=O,i,1.0,16.4,i,83.4*,-3.6,35.1*,59.3*,11.7*,13.0
O=S(=O)(c1ccc(F)cc1)N1CCN(Cc2nnc(-c3ccccc3)o2)CC1,i,-0.2,-2.6,·,72.8*,-0.1,13.6,1.9,4.4,6.5
COc1ccc2c(c1)c(=O)oc1cc(OC(C(=O)O)c3ccccc3)ccc12 (stereo unspecified),i,-2.0,-3.6,i,103.9*,7.5,11.4,-4.8,5.4,4.8
CCn1c2ccccc2c2cc(NC(=O)c3coc(=O)c(Br)c3)ccc21,·,·,5.5,i,105.4*,·,16.2,18.2,4.8,4.9
CC(C)c1ccc(/C=N/NC(=O)c2ccc(-n3cnnn3)cc2)cc1,i,1.1,16.4,·,66.2*,11.8,32.3*,47.9,9.0,7.8
O=C1C(NS(=O)(=O)c2cccs2)=C(N2CCN(Cc3ccccc3)CC2)C(=O)c2ccccc21,i,-0.8,9.5,i,70.8*,-21.6,30.0*,48.7*,5.9,4.4
